Experimental data taken from ChEMBL document CHEMBL1128568, “Design and structure-activity relationships of C-terminal cyclic neurotensin fragment analogues” (J Med Chem, 1995).
Non-standard residues stand in square brackets, D forms with d. Residues, ends and D or L forms follow the SMILES beside them. NMeR = CN[C@@H](CCCNC(=N)N)C(=O)O; Tle = CC(C)(C)[C@H](N)C(=O)O

Assay: Binding affinity against neurotensin receptor.
Procedure, shortened: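 Neonatal (10-day postnatal) mouse brain membranes, cerebellum removed, washed by repeated 100000g spins in 5 mM Tris pH 7.5, resuspended 1 g wet weight/mL in 50 mM Tris pH 7.4 with BSA, bacitracin, EDTA, phenanthroline, PMSF. Competition against [3H]NT (0.20 nM final) or [125I-Tyr3]NT (0.21 nM final), 30 min at 25 °C. Separation by filtration on PEI-soaked GF/B filters. Nonspecific binding with 1 μM NT.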

SMILES	Ki
CC(C)C[C@H](NC(=O)[C@@H](N)CCC(=O)O)C(=O)N[C@@H](Cc1ccc(O)cc1)C(=O)N[C@@H](CCC(=O)O)C(=O)N[C@@H](CC(N)=O)C(=O)N[C@@H](CCCCN)C(=O)N1CCC[C@H]1C(=O)N1C(=O)[C@H](CC(C)C)NC(=O)[C@H](C(C)(C)C)NC(=O)[C@H](Cc2ccc(O)cc2)NC(=O)[C@@H]2CCCN2C(=O)[C@H](CCCCN)NC(=O)[C@H]1CCCN=C(N)N	440 nM
CC(C)C[C@H](NC(=O)[C@@H](N)CCC(=O)O)C(=O)N[C@@H](Cc1ccc(O)cc1)C(=O)N[C@@H](CCC(=O)O)C(=O)N[C@@H](CC(N)=O)C(=O)N[C@@H](CCCCN)C(=O)N1CCC[C@H]1C(=O)N1C(=O)[C@H](CC(C)C)NC(=O)[C@H](C(C)(C)C)NC(=O)[C@H](Cc2c[nH]c3ccccc23)NC(=O)[C@@H]2CCCN2C(=O)[C@H](CCCCN)NC(=O)[C@@H]1CCCN=C(N)N	410 nM
CC(C)C[C@H](NC(=O)[C@H]1NC(=O)[C@H](Cc2c[nH]c3ccccc23)NC(=O)[C@H]2CCCN2C(=O)[C@H](NC(=O)[C@H](CCCN=C(N)N)N(C)C(=O)[C@@H]2CCCN2C(=O)[C@H](CCCCN)NC(=O)[C@H](CC(N)=O)NC(=O)[C@H](CCC(=O)O)NC(=O)[C@H](Cc2ccc(O)cc2)NC(=O)[C@H](CC(C)C)NC(=O)[C@@H](N)CCC(=O)O)CSSC1(C)C)C(=O)O	83 nM
CC(C)C[C@H](NC(=O)[C@@H](N)CCC(=O)O)C(=O)N[C@@H](Cc1ccc(O)cc1)C(=O)N[C@@H](CCC(=O)O)C(=O)N[C@@H](CC(N)=O)C(=O)N[C@@H](CCCCN)C(=O)N1CCC[C@H]1C(=O)N1C(=O)[C@H](CCC(=O)O)NC(=O)[C@H](Cc2c[nH]c3ccccc23)NC(=O)[C@@H]2CCCN2C(=O)[C@H](CCCCN)NC(=O)[C@H]1CCCN=C(N)N	> 10000 nM
CC(C)C[C@H](NC(=O)CC[C@@H]1NC(=O)[C@H](Cc2c[nH]c3ccccc23)NC(=O)[C@@H]2CCCN2C(=O)[C@H](CCCCN)NC(=O)[C@@H](CCCN=C(N)N)N(C(=O)[C@@H]2CCCN2C(=O)[C@H](CCCCN)NC(=O)[C@H](CC(N)=O)NC(=O)[C@H](CCC(=O)O)NC(=O)[C@H](Cc2ccc(O)cc2)NC(=O)[C@H](CC(C)C)NC(=O)[C@@H](N)CCC(=O)O)C1=O)C(=O)O	16 nM
CC(C)C[C@H](NC(=O)[C@@H](N)CCC(=O)O)C(=O)N[C@@H](Cc1ccc(O)cc1)C(=O)N[C@@H](CCC(=O)O)C(=O)N[C@@H](CC(N)=O)C(=O)N[C@@H](CCCCN)C(=O)N1CCC[C@H]1C(=O)N1C(=O)[C@H](CCC(=O)NCC(=O)O)NC(=O)[C@H](Cc2c[nH]c3ccccc23)NC(=O)[C@@H]2CCCN2C(=O)[C@H](CCCCN)NC(=O)[C@H]1CCCN=C(N)N	250 nM
CC(C)C[C@H](NC(=O)CCC[C@@H]1NC(=O)[C@H](Cc2c[nH]c3ccccc23)NC(=O)[C@@H]2CCCN2C(=O)[C@H](CCCCN)NC(=O)[C@H](CCCN=C(N)N)N(C(=O)[C@@H]2CCCN2C(=O)[C@H](CCCCN)NC(=O)[C@H](CC(N)=O)NC(=O)[C@H](CCC(=O)O)NC(=O)[C@H](Cc2ccc(O)cc2)NC(=O)[C@H](CC(C)C)NC(=O)[C@@H](N)CCC(=O)O)C1=O)C(=O)O	830 nM
CC(C)C[C@H](NC(=O)[C@@H](N)CCC(=O)O)C(=O)N[C@@H](Cc1ccc(O)cc1)C(=O)N[C@@H](CCC(=O)O)C(=O)N[C@@H](CC(N)=O)C(=O)N[C@@H](CCCCN)C(=O)N1CCC[C@H]1C(=O)N(C)[C@@H](CCCN=C(N)N)C(=O)N1C(=O)[C@H](CC(C)C)NC(=O)[C@@H](CCC(=O)O)NC(=O)[C@H](Cc2c[nH]c3ccccc23)NC(=O)[C@@H]2CCCN2C(=O)[C@@H]1CCCCN	1600 nM
CC(C)C[C@H](NC(=O)C[C@@H]1NC(=O)[C@H](Cc2c[nH]c3ccccc23)NC(=O)[C@@H]2CCCN2C(=O)[C@H](CCCCN)NC(=O)[C@@H](CCCN=C(N)N)N(C(=O)[C@@H]2CCCN2C(=O)[C@H](CCCCN)NC(=O)[C@H](CC(N)=O)NC(=O)[C@H](CCC(=O)O)NC(=O)[C@H](Cc2ccc(O)cc2)NC(=O)[C@H](CC(C)C)NC(=O)[C@@H](N)CCC(=O)O)C1=O)C(=O)O	910 nM
CC(C)CC(NC(=O)CC[C@H]1NC(=O)[C@H](Cc2c[nH]c3ccccc23)NC(=O)[C@@H]2CCCN2C(=O)[C@H](CCCCN)NC(=O)[C@@H](CCCN=C(N)N)N(C(=O)[C@@H]2CCCN2C(=O)[C@H](CCCCN)NC(=O)[C@H](CC(N)=O)NC(=O)C(CCC(=O)O)NC(=O)[C@H](Cc2ccc(O)cc2)NC(=O)[C@H](CC(C)C)NC(=O)C(N)CCC(=O)O)C1=O)C(=O)O (stereo in doubt)	> 10000 nM
CC(C)C[C@H](NC(=O)[C@H](CCC(=O)O)NC(=O)[C@H](Cc1c[nH]c2ccccc12)NC(=O)[C@@H]1CCCN1C(=O)[C@H](CCCCN)NC(=O)[C@H](CCCN=C(N)N)N(C)C(=O)[C@@H]1CCCN1C(=O)[C@H](CCCCN)NC(=O)[C@H](CC(N)=O)NC(=O)[C@H](CCC(=O)O)NC(=O)[C@H](Cc1ccc(O)cc1)NC(=O)[C@H](CC(C)C)NC(=O)[C@@H](N)CCC(=O)O)C(=O)O (H-ELYENKP[NMeR]KPWEL-OH)	> 10000 nM
CC(=O)N(C(=O)[C@@H]1CCCN1C(=O)[C@H](CCCCN)NC(=O)[C@H](CC(N)=O)NC(=O)[C@H](CCC(=O)O)NC(=O)[C@H](Cc1ccc(O)cc1)NC(=O)[C@H](CC(C)C)NC(=O)[C@@H](N)CCC(=O)O)[C@@H](CCCN=C(N)N)C(=O)N[C@@H](CCCCN)C(=O)N1CCC[C@H]1C(=O)N[C@@H](Cc1c[nH]c2ccccc12)C(=O)N[C@@H](CCC(N)=O)C(=O)N[C@@H](CC(C)C)C(=O)O	260 nM
CC(C)C[C@H](NC(=O)[C@H]1NC(=O)[C@H](Cc2c[nH]c3ccccc23)NC(=O)[C@H]2CCCN2C(=O)[C@H](NC(=O)[C@H](CCCN=C(N)N)N(C)C(=O)[C@@H]2CCCN2C(=O)[C@H](CCCCN)NC(=O)[C@H](CC(N)=O)NC(=O)[C@H](CCC(=O)O)NC(=O)[C@H](Cc2ccc(O)cc2)NC(=O)[C@H](CC(C)C)NC(=O)[C@@H](N)CCC(=O)O)C(C)(C)SSC1(C)C)C(=O)O	4400 nM
CC(C)C[C@H](NC(=O)[C@@H](N)CCC(=O)O)C(=O)N[C@@H](Cc1ccc(O)cc1)C(=O)N[C@@H](CCC(=O)O)C(=O)N[C@@H](CC(N)=O)C(=O)N[C@@H](CCCCN)C(=O)N1CCC[C@H]1C(=O)N(C)[C@@H](CCCN=C(N)N)C(=O)N1C(=O)[C@H](CC(C)C)NC(=O)[C@H](CCC(=O)O)NC(=O)[C@H](Cc2c[nH]c3ccccc23)NC(=O)[C@@H]2CCCN2C(=O)[C@@H]1CCCCN	770 nM
CC(C)C[C@H](NC(=O)[C@@H](N)CCC(=O)O)C(=O)N[C@@H](Cc1ccc(O)cc1)C(=O)N[C@@H](CCC(=O)O)C(=O)N[C@@H](CC(N)=O)C(=O)N[C@@H](CCCCN)C(=O)N1CCC[C@H]1C(=O)N(C)[C@@H](CCCN=C(N)N)C(=O)N1C(=O)[C@H](CC(C)C)NC(=O)[C@@H](CCC(=O)O)NC(=O)[C@H](Cc2c[nH]c3ccccc23)NC(=O)[C@@H]2CCCN2C(=O)[C@H]1CCCCN	2500 nM
CC(C)C[C@H](NC(=O)[C@@H](NC(=O)[C@H](Cc1c[nH]c2ccccc12)NC(=O)[C@@H]1CCCN1C(=O)[C@H](CCCCN)NC(=O)[C@H](CCCN=C(N)N)N(C)C(=O)[C@@H]1CCCN1C(=O)[C@H](CCCCN)NC(=O)[C@H](CC(N)=O)NC(=O)[C@H](CCC(=O)O)NC(=O)[C@H](Cc1ccc(O)cc1)NC(=O)[C@H](CC(C)C)NC(=O)[C@@H](N)CCC(=O)O)C(C)(C)C)C(=O)O (H-ELYENKP[NMeR]KPW[Tle]L-OH)	0.67 nM
CC(C)C[C@H](NC(=O)CC[C@@H]1NC(=O)[C@H](Cc2c[nH]c3ccccc23)NC(=O)[C@@H]2CCCN2C(=O)[C@H](C)NC(=O)[C@@H](CCCN=C(N)N)N(C(=O)[C@@H]2CCCN2C(=O)[C@H](CCCCN)NC(=O)[C@H](CC(N)=O)NC(=O)[C@H](CCC(=O)O)NC(=O)[C@H](Cc2ccc(O)cc2)NC(=O)[C@H](CC(C)C)NC(=O)[C@@H](N)CCC(=O)O)C1=O)C(=O)O	> 10000 nM
CC(C)CC(NC(=O)CC[C@@H]1NC(=O)[C@H](Cc2c[nH]c3ccccc23)NC(=O)[C@@H]2CCCN2C(=O)[C@H](CCCCN)NC(=O)[C@H](CCCN=C(N)N)N(C)C(=O)CN(C(=O)[C@@H]2CCCN2C(=O)[C@H](CCCCN)NC(=O)[C@H](CC(N)=O)NC(=O)[C@H](CCC(=O)O)NC(=O)[C@H](Cc2ccc(O)cc2)NC(=O)[C@H](CC(C)C)NC(=O)[C@@H](N)CCC(=O)O)C1=O)C(=O)O (some centres undefined)	28 nM
CC(C)C[C@H](NC(=O)[C@@H]1CSSC[C@@H](NC(=O)[C@H](CCCN=C(N)N)N(C)C(=O)[C@@H]2CCCN2C(=O)[C@H](CCCCN)NC(=O)[C@H](CC(N)=O)NC(=O)[C@H](CCC(=O)O)NC(=O)[C@H](Cc2ccc(O)cc2)NC(=O)[C@H](CC(C)C)NC(=O)[C@@H](N)CCC(=O)O)C(=O)N2CCC[C@@H]2C(=O)N[C@@H](Cc2c[nH]c3ccccc23)C(=O)N1)C(=O)O	810 nM
